Test results from ChEMBL document CHEMBL1136894, “New antituberculotics originated from salicylanilides with promising in vitro activity against atypical mycobacterial strains” (Bioorg Med Chem, 2009).
Converted amounts (≈) assume the structure as drawn.

How the values were obtained:
[1] = system: Mycobacterium tuberculosis; experiment: Antimycobacterial activity against Mycobacterium tuberculosis CNCTC My 331/88 after 14 days; format: functional; conditions: CNCTC My 331/88, 336 h
Outline: (§1)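 Broth dilution in Sula semisynthetic medium, compounds added as DMSO solutions at 250, 125, 62, 32, 16, 8, 4, 2 and 1. Strains came from the Czech National Collection of Type Cultures; the M. tuberculosis inoculum was diluted 10^-3. Cultures were incubated at 37 °C, and MIC was read after 7, 14 and 21 days.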

[2] = system: Mycobacterium tuberculosis; experiment: Antimycobacterial activity against Mycobacterium tuberculosis CNCTC My 331/88 after 21 days; format: functional; conditions: CNCTC My 331/88, 504 h; outline: as §1
Mycobacterium avium [3] = experiment: Antimycobacterial activity against Mycobacterium avium CNCTC My 330/88 after 14 days; format: functional; conditions: CNCTC My 330/88, 336 h; outline: as §1
Mycobacterium avium [4] = experiment: Antimycobacterial activity against Mycobacterium avium CNCTC My 330/88 after 21 days; format: functional; conditions: CNCTC My 330/88, 504 h; outline: as §1
Mycobacterium kansasii [5] = experiment: Antimycobacterial activity against Mycobacterium kansasii CNCTC My 235/80 after 7 days; format: functional; conditions: CNCTC My 235/80, 168 h
Outline: (§2)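 Compounds were added as DMSO solutions to Sula semisynthetic medium at 250, 125, 62, 32, 16, 8, 4, 2 and 1 µmol/L. Two M. kansasii strains were used: CNCTC My 235/80 and clinical isolate 6509/96, each with strain dilution 10^-4. Incubation was at 37 °C, and MIC was read at 7, 14 and 21 days.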

Mycobacterium kansasii [6] = experiment: Antimycobacterial activity against Mycobacterium kansasii CNCTC My 235/80 after 14 days; format: functional; conditions: CNCTC My 235/80, 336 h; outline: as §2
Mycobacterium kansasii [7] = experiment: Antimycobacterial activity against Mycobacterium kansasii CNCTC My 235/80 after 21 days; format: functional; conditions: CNCTC My 235/80, 504 h; outline: as §2
Mycobacterium kansasii [8] = experiment: Antimycobacterial activity against Mycobacterium kansasii isolate 6509/96 after 7 days; format: functional; conditions: isolate 6509/96, 168 h; outline: as §2
Mycobacterium kansasii [9] = experiment: Antimycobacterial activity against Mycobacterium kansasii isolate 6509/96 after 14 days; format: functional; conditions: isolate 6509/96, 336 h; outline: as §2
Mycobacterium kansasii [10] = experiment: Antimycobacterial activity against Mycobacterium kansasii isolate 6509/96 after 21 days; format: functional; conditions: isolate 6509/96, 504 h; outline: as §2
[11] = Lipophilicity, log K by HPLC; format: physicochemical
Outline: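 Capacity factors k were measured by RP-HPLC and log k was calculated from them.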

HCT-8 = experiment: Cytotoxicity against human HCT8 cells after 72 hrs by XTT assay; format: functional, cell-based; conditions: HCT-8, 72 h
Outline: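 HCT-8 cells were grown in EMEM with 5% FBS at 37 °C under 5% CO2. They were harvested with trypsin, seeded at 2 × 10^5 cells/mL and left 24 h. Medium was then replaced with compound in DMSO. DMSO-only wells served as the viability control and 20% DMSO as the cytotoxic control. Reagent was added for 4 h and absorbance read at 450 nm. Triplicates; EC50 reported.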

[12] = Selectivity index, ratio of EC50 for human HCT8 cells to MIC for Mycobacterium tuberculosis CNCTC My 331/88; format: functional, HCT-8
Outline: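 SI is EC50 in HCT-8 cells divided by the M. tuberculosis MIC. HCT-8 cells were grown in EMEM with 5% FBS at 37 °C under 5% CO₂, trypsinised and seeded at 2 × 10⁵ cells/mL. After 24 h the medium was replaced with compound in DMSO. Controls were DMSO alone and 20% DMSO. Absorbance was read at 450 nm 4 h after reagent addition, in triplicate.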

[13] = Stability assessed as half life in phosphate buffer at pH 7.4 by UV-visible spectroscopy; format: physicochemical
Outline: (§3)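 Compound in methanolic solution (10 or 20 µL) was added to tempered 7 × 10^-2 M phosphate buffer (2 mL) at pH 7.4 or 5.5, 37 °C. The absorbance decrease at 224 nm was followed by UV/vis.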

[14] = Stability assessed as half life in phosphate buffer at pH 5.5 by UV-visible spectroscopy; format: physicochemical; outline: as §3

Q: For `CC(C)[C@H](NC(=O)OCc1ccccc1)C(=O)Oc1ccc(Cl)cc1C(=O)Nc1ccc(Br)cc1`, which MIC [1] is on record?
A: 4 µM (≈ 2.24 µg/mL)

Q: And the MIC [2]?
A: 4 µM (≈ 2.24 µg/mL)

Q: What about the MIC (Mycobacterium avium [3]) of the same compound?
A: 8 µM (≈ 4.48 µg/mL)

Q: And the MIC (Mycobacterium avium [4])?
A: 16 µM (≈ 8.96 µg/mL)

Q: What about the MIC (Mycobacterium kansasii [5]) of the same compound?
A: 4 µM (≈ 2.24 µg/mL)

Q: What about the MIC (Mycobacterium kansasii [6]) of the same compound?
A: 8 µM (≈ 4.48 µg/mL)

Q: And the MIC (Mycobacterium kansasii [7])?
A: 8 µM (≈ 4.48 µg/mL)

Q: What about the MIC (Mycobacterium kansasii [8]) of the same compound?
A: 8 µM (≈ 4.48 µg/mL)

Q: And the MIC (Mycobacterium kansasii [9])?
A: 8 µM (≈ 4.48 µg/mL)

Q: And the MIC (Mycobacterium kansasii [10])?
A: 8 µM (≈ 4.48 µg/mL)

Q: What about the “log K” value [11] of the same compound?
A: 0.9803

Q: What about the EC50 (HCT-8) of the same compound?
A: 122 µM

Q: What about the Ratio [12] of the same compound?
A: 16.74

Q: What about the half-life [13] of the same compound?
A: 14.8 min

Q: What about the half-life [14] of the same compound?
A: 14.3 min
